# Measurements taken from ChEMBL document CHEMBL4732233, “Faropenem reacts with serine and metallo-β-lactamases to give multiple products” (Eur J Med Chem, 2021).
# Legend:
# [1] = Drug metabolism assessed as KPC-2 (unknown origin)-mediated compound hydrolysis by measuring (R)-2-((1S,2R)-1-carboxy-2-hydroxypropyl)-5-(4-hydroxybutylidene)-2,5-dihydrothiazole-4-carboxylic acid formation at 5 mM incubated for 72 mins by 1H-NMR based analysis; assay type: ADME; conditions: bacteria, 1.2 h, 5000 µM
# [2] = Drug metabolism assessed as L1 (unknown origin)-mediated compound hydrolysis by measuring (R)-2-((1S,2R)-1-carboxy-2-hydroxypropyl)-5-((R)-tetrahydrofuran-2-yl)-2,3-dihydrothiazole-4-carboxylic acid formation at 5 mM incubated for 5 mins by 1H-NMR based analysis; assay type: ADME; conditions: bacteria, 5000 µM
# Procedure, shortened: (§1)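 L1 enzyme (125 nM) reacted with 5 mM faropenem for 5 min in 50 mM sodium phosphate pH 7.5 containing 10% (v/v) D2O. Product species assigned by 1H NMR (700 MHz) methyl resonances.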
# Bacteria [3] = test system: Bacteria
# [4] = Drug metabolism assessed as L1 (unknown origin)-mediated compound hydrolysis by measuring (S)-2-((1S,2R)-1-carboxy-2-hydroxypropyl)-5-((R)-tetrahydrofuran-2-yl)-2,3-dihydrothiazole-4-carboxylic acid formation at 5 mM incubated for 5 mins by 1H-NMR based analysis; assay type: ADME; conditions: bacteria, 5000 µM; procedure, shortened: as §1
# [5] = Drug metabolism assessed as L1 (unknown origin)-mediated compound hydrolysis by measuring (R)-2-((1S,2R)-1-carboxy-2-hydroxypropyl)-5-(4-hydroxybutylidene)-2,5-dihydrothiazole-4-carboxylic acid formation at 5 mM incubated for 5 mins by 1H-NMR based analysis; assay type: ADME; conditions: bacteria, 5000 µM; procedure, shortened: as §1
# Bacteria [6] = test system: Bacteria; remark: listed apart in the source
# [7] = Drug metabolism assessed as NDM-1 (unknown origin)-mediated compound hydrolysis by measuring (R)-2-((1S,2R)-1-carboxy-2-hydroxypropyl)-5-((R)-tetrahydrofuran-2-yl)-2,3-dihydrothiazole-4-carboxylic acid formation at 5 mM incubated for 5 mins by 1H-NMR based analysis; assay type: ADME; conditions: bacteria, 5000 µM
# Procedure, shortened: (§2)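 NDM-1 used at 5 μM with 5 mM faropenem, 5 min incubation, in 50 mM sodium phosphate, pH 7.5, 10% (v/v) D2O. Degradation products monitored by 700 MHz 1H NMR via methyl group signals.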
# Bradyrhizobium japonicum = conditions: USDA110
# [8] = Drug metabolism assessed as VIM-1 (unknown origin)-mediated compound hydrolysis by measuring (S)-2-((1S,2R)-1-carboxy-2-hydroxypropyl)-5-((R)-tetrahydrofuran-2-yl)-2,3-dihydrothiazole-4-carboxylic acid formation at 5 mM incubated for 5 mins by 1H-NMR based analysis; assay type: ADME; conditions: bacteria, 5000 µM
# [9] = Drug metabolism assessed as VIM-2 (unknown origin)-mediated compound hydrolysis by measuring (S)-2-((1S,2R)-1-carboxy-2-hydroxypropyl)-5-((R)-tetrahydrofuran-2-yl)-2,3-dihydrothiazole-4-carboxylic acid formation at 5 mM incubated for 5 mins by 1H-NMR based analysis; assay type: ADME; conditions: bacteria, 5000 µM
# [10] = Drug metabolism assessed as OXA-23 (unknown origin)-mediated compound hydrolysis by measuring (S)-2-((1S,2R)-1-carboxy-2-hydroxypropyl)-5-((R)-tetrahydrofuran-2-yl)-2,3-dihydrothiazole-4-carboxylic acid formation at 2 mM incubated for 15 mins by 1H-NMR based analysis; assay type: ADME; conditions: bacteria, 0.25 h, 2000 µM
# [11] = Drug metabolism assessed as OXA-23 (unknown origin)-mediated compound hydrolysis by measuring (R)-2-((1S,2R)-1-carboxy-2-hydroxypropyl)-5-(4-hydroxybutylidene)-2,5-dihydrothiazole-4-carboxylic acid formation at 2 mM incubated for 15 mins by 1H-NMR based analysis; assay type: ADME; conditions: bacteria, 0.25 h, 2000 µM
# [12] = Drug metabolism assessed as KPC-2 (unknown origin)-mediated compound hydrolysis by measuring (R)-2-((1S,2R)-1-carboxy-2-hydroxypropyl)-5-((R)-tetrahydrofuran-2-yl)-2,3-dihydrothiazole-4-carboxylic acid formation at 5 mM incubated for 72 mins by 1H-NMR based analysis; assay type: ADME; conditions: bacteria, 1.2 h, 5000 µM
# Bacteria [13] = test system: Bacteria; remark: listed apart in the source
# Bacteria [14] = test system: Bacteria; remark: listed apart in the source
# [15] = Inhibition of KPC-2 (unknown origin); parameters: species or system Bacteria
# [16] = Drug metabolism assessed as OXA-48 (unknown origin)-mediated compound hydrolysis by measuring (R)-2-((1S,2R)-1-carboxy-2-hydroxypropyl)-5-(4-hydroxybutylidene)-2,5-dihydrothiazole-4-carboxylic acid formation at 5 mM incubated for 55 mins by 1H-NMR based analysis; assay type: ADME; conditions: bacteria, 5000 µM
# Procedure, shortened: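 Reaction of OXA-48 (5 μM) with 5 mM faropenem for 55 min in 50 mM sodium phosphate pH 7.5, 10% (v/v) D2O. Products assigned from methyl group resonances in 700 MHz 1H NMR spectra.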
# [17] = Drug metabolism assessed as VIM-2 (unknown origin)-mediated compound hydrolysis by measuring (R)-2-((1S,2R)-1-carboxy-2-hydroxypropyl)-5-((R)-tetrahydrofuran-2-yl)-2,3-dihydrothiazole-4-carboxylic acid formation at 5 mM incubated for 5 mins by 1H-NMR based analysis; assay type: ADME; conditions: bacteria, 5000 µM
# [18] = Drug metabolism assessed as L1 (unknown origin)-mediated compound hydrolysis by measuring (S)-2-((1S,2R)-1-carboxy-2-hydroxypropyl)-5-(4-hydroxybutylidene)-2,5-dihydrothiazole-4-carboxylic acid formation at 5 mM incubated for 5 mins by 1H-NMR based analysis; assay type: ADME; conditions: bacteria, 5000 µM; procedure, shortened: as §1
# Bacteria [19] = test system: Bacteria; remark: listed apart in the source
# [20] = Drug metabolism assessed as OXA10 (unknown origin)-mediated compound hydrolysis by measuring (S)-2-((1S,2R)-1-carboxy-2-hydroxypropyl)-5-((R)-tetrahydrofuran-2-yl)-2,3-dihydrothiazole-4-carboxylic acid formation at 5 mM incubated for 16 hrs by 1H-NMR based analysis; assay type: ADME; conditions: bacteria, 5000 µM
# Procedure, shortened: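 OXA-10 at 5 μM with 5 mM faropenem, incubated 16 h in 50 mM sodium phosphate, pH 7.5, 10% (v/v) D2O. Product formation read by 1H NMR (700 MHz) methyl group resonances.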
# [21] = Drug metabolism assessed as OXA-23 (unknown origin)-mediated compound hydrolysis by measuring (R)-2-((1S,2R)-1-carboxy-2-hydroxypropyl)-5-((R)-tetrahydrofuran-2-yl)-2,3-dihydrothiazole-4-carboxylic acid formation at 2 mM incubated for 15 mins by 1H-NMR based analysis; assay type: ADME; conditions: bacteria, 0.25 h, 2000 µM
# [22] = Drug metabolism assessed as VIM-1 (unknown origin)-mediated compound hydrolysis by measuring (S)-2-((1S,2R)-1-carboxy-2-hydroxypropyl)-5-(4-hydroxybutylidene)-2,5-dihydrothiazole-4-carboxylic acid formation at 5 mM incubated for 5 mins by 1H-NMR based analysis; assay type: ADME; conditions: bacteria, 5000 µM
# [23] = Drug metabolism assessed as NDM-1 (unknown origin)-mediated compound hydrolysis by measuring (R)-2-((1S,2R)-1-carboxy-2-hydroxypropyl)-5-(4-hydroxybutylidene)-2,5-dihydrothiazole-4-carboxylic acid formation at 5 mM incubated for 5 mins by 1H-NMR based analysis; assay type: ADME; conditions: bacteria, 5000 µM; procedure, shortened: as §2
# Bacteria [24] = test system: Bacteria; remark: listed apart in the source
structure (smiles),measurement,setting,value
C[C@@H](O)[C@H]1C(=O)N2C(C(=O)O)=C([C@H]3CCCO3)S[C@H]12 [FAROPENEM],Drug metabolism,[1],Metabolite_Detected
same,Drug metabolism,[2],Metabolite_Detected
same,Km,Bacteria [3],36.3 µM
same,Drug metabolism,[4],Metabolite_Detected
same,Drug metabolism,[5],Metabolite_Detected
same,kcat,Bacteria [6],36.7 s⁻¹
same,Drug metabolism,[7],Metabolite_Detected
same,kcat/Km,Bradyrhizobium japonicum,8000 M⁻¹ s⁻¹
same,Drug metabolism,[8],Metabolite_Detected
same,Drug metabolism,[9],Metabolite_Detected
same,Drug metabolism,[10],Metabolite_Detected
same,Drug metabolism,[11],Metabolite_Detected
same,Drug metabolism,[12],Metabolite_Detected
same,Km,Bacteria [13],16.6 µM
same,kcat/Km,Bacteria [14],220000 M⁻¹ s⁻¹
same,Ki,[15],44.1 µM
same,Drug metabolism,[16],Metabolite_Detected
same,Drug metabolism,[17],Metabolite_Detected
same,Drug metabolism,[18],Metabolite_Detected
same,kcat,Bacteria [19],43.7 s⁻¹
same,Drug metabolism,[20],Metabolite_Detected
same,kcat,Klebsiella pneumoniae,14.7 s⁻¹
same,Drug metabolism,[21],Metabolite_Detected
same,Drug metabolism,[22],Metabolite_Detected
same,Drug metabolism,[23],Metabolite_Detected
same,kcat/Km,Bacteria [24],7.17e+06 M⁻¹ s⁻¹
